Measurements published in ChEMBL document CHEMBL2202977, “Optimization and structure-activity relationships of a series of potent inhibitors of methicillin-resistant Staphylococcus aureus (MRSA) pyruvate kinase as novel antimicrobial agents” (Bioorg Med Chem, 2012).
In brackets after ≈: the same amount, converted by molar mass.

How the values were obtained:
[1] = system: THP-1; experiment: Cytotoxicity against human THP1 cells assessed as cell death at 6.25 uM after 24 hrs by MTS assay; assay type: cell-based; details: thp-1, 24 h
In short: (§1)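 THP-1 cells were exposed to test agent at 25 µM and 6.25 µM. Read-out was percentage of dead cells.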

[2] = system: THP-1; experiment: Cytotoxicity against human THP1 cells assessed as cell death at 25 uM after 24 hrs by MTS assay; assay type: cell-based; details: thp-1, 24 h; in short: as §1
[3] = system: Staphylococcus aureus; experiment: Antimicrobial activity against Staphylococcus aureus RN4220 after 24 hrs broth microdilution method; assay type: functional
In short: (§2)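 MIC taken as the minimum concentration giving >98% growth inhibition of the named S. aureus strain (RN4220, ATCC 25923 or ATCC 29213). Values are single determinations or averages of n determinations. Vancomycin was run as control.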

[4] = biological target: T1, Pyruvate kinase (Staphylococcus aureus (strain MRSA252), UniProt Q6GG09); experiment: Inhibition of methicillin-resistant Staphylococcus aureus 252 pyruvate kinase by LDH assay; design: species or system Staphylococcus aureus subsp. aureus MRSA252
T1 sequence (Q6GG09 whole entry): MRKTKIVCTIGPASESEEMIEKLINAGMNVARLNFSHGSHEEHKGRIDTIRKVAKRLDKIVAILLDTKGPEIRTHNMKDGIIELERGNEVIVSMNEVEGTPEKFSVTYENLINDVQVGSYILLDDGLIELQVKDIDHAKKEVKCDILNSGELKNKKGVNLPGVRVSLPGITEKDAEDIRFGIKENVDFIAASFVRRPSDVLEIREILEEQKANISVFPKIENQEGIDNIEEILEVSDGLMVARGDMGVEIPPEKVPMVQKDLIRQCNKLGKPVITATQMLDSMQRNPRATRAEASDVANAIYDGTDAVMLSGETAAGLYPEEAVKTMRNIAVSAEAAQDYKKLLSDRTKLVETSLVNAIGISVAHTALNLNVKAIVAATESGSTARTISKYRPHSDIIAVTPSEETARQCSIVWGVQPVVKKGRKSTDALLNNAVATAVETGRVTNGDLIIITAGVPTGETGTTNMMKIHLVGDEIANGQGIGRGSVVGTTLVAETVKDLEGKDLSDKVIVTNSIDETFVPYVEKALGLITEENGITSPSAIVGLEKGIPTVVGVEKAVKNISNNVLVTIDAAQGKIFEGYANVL
In short: (§3)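 MRSA pyruvate kinase activity was measured by a previously described procedure. IC50 was calculated from triplicate 15-point titrations, or averaged over n such determinations. Where no IC50 was obtained, the value is % inhibition at the highest concentration tested.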

[5] = biological target: T2, Pyruvate kinase (Staphylococcus aureus (strain MRSA252)) (UniProt Q6GG09); experiment: Inhibition of methicillin-resistant Staphylococcus aureus 252 pyruvate kinase at 1 uM by LDH assay; details: Staphylococcus aureus subsp. aureus MRSA252; in short: as §3
T2 sequence (whole entry): T1 sequence (Q6GG09 whole entry)

[6] = system: Staphylococcus aureus; experiment: Antimicrobial activity against Staphylococcus aureus ATCC 25923 after 24 hrs broth microdilution method; assay type: functional; in short: as §2
[7] = system: Staphylococcus aureus; experiment: Antimicrobial activity against Staphylococcus aureus ATCC 29213 after 24 hrs broth microdilution method; assay type: functional; in short: as §2
[8] = biological target: T2, Pyruvate kinase (Staphylococcus aureus (strain MRSA252)); experiment: Inhibition of methicillin-resistant Staphylococcus aureus 252 pyruvate kinase at 0.5 uM by LDH assay; details: Staphylococcus aureus subsp. aureus MRSA252; in short: as §3
[9] = biological target: Pyruvate kinase PKLR (Homo sapiens) (UniProt P30613); experiment: Inhibition of human pyruvate kinase L at 10 uM by LDH assay
In short: (§4)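 Selected compounds were tested against mammalian PK isoforms M1, M2, R and L at the highest concentration, 10 µM. Results are given as percent inhibition.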

[10] = biological target: Pyruvate kinase PKM (Homo sapiens) (UniProt P14618); experiment: Inhibition of human pyruvate kinase M2 at 10 uM by LDH assay; in short: as §4
[11] = biological target: Pyruvate kinase PKLR (Homo sapiens) (UniProt P30613); experiment: Inhibition of human pyruvate kinase R at 10 uM by LDH assay; in short: as §4
[12] = biological target: Pyruvate kinase PKM (Homo sapiens) (UniProt P14618); experiment: Inhibition of human pyruvate kinase M1 at 10 uM by LDH assay; in short: as §4
[13] = biological target: T2, Pyruvate kinase (Staphylococcus aureus (strain MRSA252)); experiment: Inhibition of methicillin-resistant Staphylococcus aureus 252 pyruvate kinase at 10 uM by LDH assay; details: Staphylococcus aureus subsp. aureus MRSA252; in short: as §3

Sequence of Pyruvate kinase PKM (Homo sapiens) (P14618 2-531 limits assumed): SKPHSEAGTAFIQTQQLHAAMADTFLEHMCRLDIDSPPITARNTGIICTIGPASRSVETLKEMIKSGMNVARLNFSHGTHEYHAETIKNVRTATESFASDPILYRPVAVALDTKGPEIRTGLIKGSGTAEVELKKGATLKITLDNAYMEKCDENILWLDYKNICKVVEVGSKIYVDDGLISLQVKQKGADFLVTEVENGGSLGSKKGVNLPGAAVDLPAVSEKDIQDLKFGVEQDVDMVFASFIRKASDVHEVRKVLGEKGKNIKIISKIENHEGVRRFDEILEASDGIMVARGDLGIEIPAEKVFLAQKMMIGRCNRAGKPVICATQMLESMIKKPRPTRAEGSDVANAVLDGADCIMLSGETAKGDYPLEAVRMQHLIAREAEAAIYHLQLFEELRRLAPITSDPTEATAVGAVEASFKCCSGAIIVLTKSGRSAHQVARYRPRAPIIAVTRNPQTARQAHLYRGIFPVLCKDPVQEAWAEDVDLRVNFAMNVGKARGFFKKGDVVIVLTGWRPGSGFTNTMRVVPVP
Sequence of Pyruvate kinase PKLR (Homo sapiens) (P30613 whole entry, looked up, canonical isoform): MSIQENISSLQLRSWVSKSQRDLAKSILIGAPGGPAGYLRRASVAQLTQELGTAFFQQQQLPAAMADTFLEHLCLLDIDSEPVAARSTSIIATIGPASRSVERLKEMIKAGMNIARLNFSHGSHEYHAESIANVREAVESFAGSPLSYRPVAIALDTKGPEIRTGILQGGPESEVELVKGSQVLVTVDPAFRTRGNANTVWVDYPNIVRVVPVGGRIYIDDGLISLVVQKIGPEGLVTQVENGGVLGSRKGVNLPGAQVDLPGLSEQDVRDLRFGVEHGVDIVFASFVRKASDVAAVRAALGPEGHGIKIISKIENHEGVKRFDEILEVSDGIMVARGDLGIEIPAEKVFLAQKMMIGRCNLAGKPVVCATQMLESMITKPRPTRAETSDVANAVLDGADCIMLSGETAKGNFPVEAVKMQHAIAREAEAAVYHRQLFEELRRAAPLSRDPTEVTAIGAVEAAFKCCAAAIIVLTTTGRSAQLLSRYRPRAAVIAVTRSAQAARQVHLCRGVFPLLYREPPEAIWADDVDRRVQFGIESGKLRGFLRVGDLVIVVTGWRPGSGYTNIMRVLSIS

`Cn1c(C(=NNC(=O)c2cc(Br)ccc2O)c2ccccc2)cc2ccccc21` (mixture of isomers) was tested, and the Activity [1] was 19%, the Activity [2] was 78% and the “MIC>98” value [3] was 1.4 µg/mL. The IC50 [4] was 6.04 µM.

For `COc1ccc(Br)cc1C(=O)N(C)/N=C(\C)c1cc2ccccc2[nH]1`, the inhibition [5] was 33% and the “MIC>98” value [6] was >80 µg/mL.

In the case of `C/C(=N\NC(=O)c1cc2ccccc2cc1O)c1cc2c(F)c(F)c(F)cc2n1C`, the “MIC>98” value [7] is reported as >64 µg/mL and the IC50 [4] is reported as 0.059 µM.

For `CC(=NNC(=O)c1ccc(Br)cc1O)c1cc2ccccc2n1C` (mixture of isomers), the inhibition [8] was 61% and the “MIC>98” value [3] was 4.8 µg/mL.

`CC(=NNC(=O)c1cc(Br)ccc1O)c1cc2cc(O)ccc2n1C` (mixture of isomers) was tested, and the inhibition [5] was 54% and the “MIC>98” value [6] was >64 µg/mL.

With `COc1ccc(Br)cc1C(=O)N/N=C/c1cc2ccccc2[nH]1` the “MIC>98” value [7] was >64 µg/mL and the IC50 [4] was 0.451 µM.

With `CC/C(=N\NC(=O)c1cc2ccccc2cc1O)c1cc2cc(Br)ccc2[nH]1` the inhibition [9] was -0.2%, the inhibition [10] was 3% and the inhibition [11] was -3.4%. For the same compound, the inhibition [12] was 5.6%, the inhibition [13] was 99.6% and the “MIC>98” value [7] was 16 µg/mL (≈ 36.7 µM). The IC50 [4] was 0.018 µM.

`C/C(=N\NC(=O)c1cc(Br)ccc1O)c1cc2c(F)c(F)c(F)cc2[nH]1` was tested, and the “MIC>98” value [7] was >85 µg/mL and the IC50 [4] was 0.015 µM.

`CC/C(=N\NC(=O)c1cc2ccccc2cc1O)c1cc2c(F)c(F)c(F)cc2[nH]1` was tested, and the “MIC>98” value [7] was >64 µg/mL and the IC50 [4] was 0.031 µM.

For `C/C(=N\NC(=O)c1cc(Br)ccc1O)c1cc2cc(-c3ccccc3)ccc2[nH]1`, the inhibition [5] was 0% and the “MIC>98” value [3] was >90 µg/mL.

`CC(C)(C)/C(=N/NC(=O)c1cc(Br)ccc1O)c1cc2ccccc2[nH]1` was tested, and the inhibition [13] was 0%, the Activity [1] was 42% and the Activity [2] was 50%. The “MIC>98” value [3] was 83 µg/mL (≈ 200 µM).

Compound `CC(=NNC(=O)c1cc(Br)ccc1O)c1cc2ccccc2n1C` (mixture of isomers) has an inhibition [10] of 0.4%, an inhibition [11] of 2.6% and an inhibition [12] of -3.7%. For the same compound, the inhibition [13] was 96.3%, the “MIC>98” value [7] was 7.7 µg/mL and the IC50 [4] was 0.381 µM.

For `Cn1c(/C(=N\NC(=O)c2cc(Br)ccc2O)C(C)(C)C)cc2ccccc21`, the inhibition [13] was 0%, the Activity [1] was 25% and the Activity [2] was 73%. For the same compound, the “MIC>98” value [3] was 10.7 µg/mL (≈ 25 µM).

With `COc1c(Br)cc(Br)cc1C(=O)N/N=C(\C)c1cc2ccccc2[nH]1` the inhibition [5] was 57% and the “MIC>98” value [6] was >93 µg/mL.

With `C/C(=N\NC(=O)c1cc2ccccc2cc1O)c1cc2ccccc2[nH]1` the “MIC>98” value [7] was >64 µg/mL and the IC50 [4] was 0.042 µM.

For `CC/C(=N\NC(=O)c1cc(Br)ccc1O)c1cc2cc(Br)ccc2[nH]1`, the “MIC>98” value [7] was 4 µg/mL (≈ 8.6 µM) and the IC50 [4] was 0.049 µM.

`CC(=NNC(=O)c1cc2ccccc2cc1O)c1cc2cc(Br)ccc2n1C` (mixture of isomers) was tested, and the “MIC>98” value [7] was >64 µg/mL and the IC50 [4] was 0.115 µM.

In the case of `C/C(=N\NC(=O)c1cc(Br)ccc1O)c1cc2cccc(F)c2[nH]1`, the inhibition [8] is reported as 39% and the “MIC>98” value [3] is reported as >156 µg/mL.

For `CC(=NNC(=O)c1cc(Br)ccc1O)c1nc2ccccc2o1` (mixture of isomers), the inhibition [8] was 26% and the “MIC>98” value [7] was >150 µg/mL.

In the case of `O=C(NN=C(c1ccccc1)c1cc2ccccc2[nH]1)c1cc(Br)ccc1O`, the inhibition [9] is reported as 5.6%, the inhibition [10] is reported as 4.8% and the inhibition [11] is reported as 13.4%. For the same compound, the inhibition [12] was 11.2%, the inhibition [13] was 97.6% and the Activity [1] was 43%. The Activity [2] was 83%, the “MIC>98” value [3] was 1.4 µg/mL (≈ 3.22 µM) and the IC50 [4] was 0.445 µM.

In the case of `C/C(=N\NC(=O)c1cc(Br)ccc1O)c1cc2ccc(Br)cc2[nH]1`, the “MIC>98” value [6] is reported as >64 µg/mL and the IC50 [4] is reported as 0.024 µM.

Work on `CCC(=NNC(=O)c1cc2ccccc2cc1O)c1cc2cc(Br)ccc2n1C` (mixture of isomers) yielded an inhibition [9] of -5.6%, an inhibition [10] of -0.8% and an inhibition [11] of -0.6%. For the same compound, the inhibition [12] was 0%, the inhibition [13] was 97.7% and the “MIC>98” value [7] was 1 µg/mL. For the same compound, the IC50 [4] was 0.079 µM.

For `C/C(=N\NC(=O)c1cc2ccccc2cc1O)c1cc2cc(Br)ccc2[nH]1`, the “MIC>98” value [7] was >64 µg/mL and the IC50 [4] was 0.026 µM.

With `CCOc1ccc(Br)cc1C(=O)N/N=C(\C)c1cc2ccccc2[nH]1` the “MIC>98” value [7] was >64 µg/mL and the IC50 [4] was 0.063 µM.

`CCOCOc1ccccc1C(=O)N/N=C(\C)c1cc2cc(Br)ccc2[nH]1` was tested, and the “MIC>98” value [7] was >64 µg/mL and the IC50 [4] was 0.251 µM.

With `C/C(=N\NC(=O)c1cc(Cl)ccc1O)c1cc2ccccc2[nH]1` the inhibition [5] was 36% and the “MIC>98” value [3] was >64 µg/mL.

`CC(=NNC(=O)c1cc(Br)ccc1O)c1cc2c(F)c(F)c(F)cc2n1C` (mixture of isomers) was tested, and the “MIC>98” value [7] was 2 µg/mL and the IC50 [4] was 0.055 µM.

For `C/C(=N\NC(=O)c1cc(Br)ccc1O)c1cc2cc(O)ccc2[nH]1`, the “MIC>98” value [6] was >64 µg/mL and the IC50 [4] was 0.214 µM.
